In article PMC3771329 (Journal of the American Chemical Society, 2013):

Columns and labels:
furin = furin (Homo sapiens, UniProt P09958); test: Fluorescence spectrometry of probes incubated with and without furin; format: biochemical; details: 2 μM probe, furin (100 pmol·U−1) buffer (100 mM HEPES, 1 mM CaCl2, pH 7.5) with 1 mM TCEP, 3 h, 37 °C; n=3
[1] = tested on: MDA-MB-231 (furin-overexpressing) subcutaneous tumors; test: Furin-like activity photoacoustic imaging in mice, MDA-MB-231 tumors; format: in vivo; details: 25 nmol by tail vein; imaged every 15 min up to 60 min; n=4
Method in brief: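 Female nude (Nu/Nu) mice carried subcutaneous upper-thigh xenografts from 10 million MDA-MB-231 or LoVo cells, grown 3–4 weeks. Mice were under 2% isoflurane in oxygen with a tail-vein catheter. Tumors got an 11-min pre-scan at 740 nm. Test compound (25 nmol, diluted from DMSO stock into 150 μL sterile PBS) was given i.v. PA scans ran every 15 min for 1 h: 120 views, 100 pulses/view, 250 μm voxels, 3D back-projection reconstruction. Signal normalized to t=0; n=4/group, SD; two-sided paired t test.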

[2] = format: physicochemical; details: after incubation with furin, buffer pH 7.5 with TCEP, 37 °C, 3 h

furin, sequence (P09958 108-595 limits assumed): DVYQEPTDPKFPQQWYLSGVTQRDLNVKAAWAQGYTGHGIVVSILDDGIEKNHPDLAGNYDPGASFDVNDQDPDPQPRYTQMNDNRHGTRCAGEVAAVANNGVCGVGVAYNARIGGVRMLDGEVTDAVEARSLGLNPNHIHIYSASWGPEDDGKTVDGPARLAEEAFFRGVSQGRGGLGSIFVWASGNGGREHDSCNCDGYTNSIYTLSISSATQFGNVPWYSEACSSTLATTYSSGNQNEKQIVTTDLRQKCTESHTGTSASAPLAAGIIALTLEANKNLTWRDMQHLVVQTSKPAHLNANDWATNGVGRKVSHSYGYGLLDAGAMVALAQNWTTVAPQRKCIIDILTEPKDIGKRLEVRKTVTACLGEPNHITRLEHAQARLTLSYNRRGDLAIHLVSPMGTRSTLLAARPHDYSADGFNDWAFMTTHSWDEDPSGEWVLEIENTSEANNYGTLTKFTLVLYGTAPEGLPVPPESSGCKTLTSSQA

drop in fluorescence, incubated with furin relative to no furin added (furin)	Substance	PA signal in MDA-MB-231 tumors after probe injection [1]	precipitation / water solubility of the oligomers formed with furin [2]
no significant decrease	Ac-RRRVC(SEt)K(Atto740)-CABT [ESOR-PA02]	very low levels of PA signal	–
6 fold	Ac-RVRRC(SEt)K(Atto740)-CABT [ESOR-PA01]	–	no precipitate was formed
